Experimental data as given in ChEMBL document CHEMBL1133471, “Sequential cytotoxicity: a theory evaluated using novel 2-[4-(3-aryl-2-propenoyloxy)phenylmethylene]cyclohexanones and related compounds” (J Med Chem, 2000).
Starred links: 1 amine or outer side, 2 acyl side, 3 side chain; linkers in the order of their positions; H or OH if unused. Positions of bridges follow the written chain, without caps; N, C: chain ends. Non-standard residues stand in square brackets, D forms with d. Residues, ends and D or L forms follow the SMILES beside them. Chains are numbered I, II in the order given. Actinocin(1to9) = Cc1c2oc3c(C)ccc(C(=O)[*:2])c3nc-2c(C(=O)[*:1])c(N)c1=O; NMeV = CN[C@H](C(=O)O)C(C)C; Sar = CNCC(=O)O

Key:
[1] = test system: P388; experiment: Concentration required to inhibit 50% of cell growth on murine P388 D1 cells.; assay type: functional, cell-based; conditions: Mus musculus
[2] = test system: MOLT-4; experiment: Concentration required to inhibit 50% of cell growth on human Molt 4/C8 cells.; assay type: functional, cell-based
Procedure, shortened: (§1)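 Murine P388 D1 and L1210 leukemia cells and human Molt 4/C8 and CEM T-lymphocytes were tested. IC50 is the concentration inhibiting 50% of growth.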

[3] = test system: CCRF-CEM; experiment: Concentration required to inhibit 50% of cell growth on CEM lymphocytes.; assay type: functional, cell-based; conditions: Homo sapiens; procedure, shortened: as §1
[4] = test system: L1210; experiment: Concentration required to inhibit 50% of cell growth on murine L1210 cells.; assay type: functional, cell-based; conditions: Mus musculus; procedure, shortened: as §1
[5] = organism: Homo sapiens; experiment: (§2) Inhibitory concentration was evaluated on human Jurkat T-cells after their exposure for 48 hours; assay type: functional
Procedure, shortened: (§3)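 Human Jurkat T cells exposed to compounds for 48 h. Viability scored by nigrosin dye exclusion, used in place of trypan blue. IC50 and IC80 taken from the resulting viability data.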

[6] = organism: Homo sapiens; experiment: as §2; assay type: functional, cell-based; procedure, shortened: as §3
[7] = organism: Homo sapiens; experiment: Inhibition of protein synthesis was evaluated on human Jurkat T-cells after 8 hours.; assay type: functional; design: concentration or dose not given beside the values
[8] = organism: Homo sapiens; experiment: Inhibition of RNA synthesis was evaluated on human Jurkat T-cells after 8 hours.; assay type: functional; design: concentration or dose not given beside the values
[9] = organism: Homo sapiens; experiment: Apoptotic index calculated using human Jurkat T cells; assay type: functional
Procedure, shortened: (§4)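 Jurkat T cells exposed at concentrations giving IC80 (IC80 determined after 48 h exposure). Nuclei stained with ethidium bromide (0.1% w/v) plus acridine orange (0.1% w/v). Apoptotic index = (cells with apoptotic nuclei / cells counted) × 100.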

[10] = test system: Colon carcinoma cell; experiment: Mean graph mid point was measured on colon cancer cells.; assay type: functional, Homo sapiens
Procedure, shortened: (§5)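 Human tumor panel of about 55 lines: leukemia, melanoma, non-small-cell lung, colon, CNS, ovarian, renal, prostate and breast. Compounds generally tested from 10^-4 to 10^-8 M, noting 50% growth inhibition for each line. Mean graph midpoints taken for all lines, leukemic lines and colon lines. Duplicate or triplicate runs were averaged.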

[11] = Selectivity index is the ratio of MG MID value for all cell lines to that of leukemic cells; assay type: functional
[12] = Selectivity index is the ratio of MG MID value for all cell lines to that of colon cancer cells; assay type: functional
[13] = test system: leukaemia cell line; experiment: Mean graph mid point was measured on leukemic cells.; assay type: functional, Homo sapiens; procedure, shortened: as §5
[14] = test system: Tumor cancer cell line; experiment: (§6) Mean graph mid point was measured on all cell lines.; assay type: functional, Homo sapiens; procedure, shortened: as §5
[15] = organism: Homo sapiens; experiment: Apoptotic index was evaluated on human Jurkat T-cells after 24 hours.(Using 80% inhibitory concentration); assay type: functional; procedure, shortened: as §4
[16] = test system: Mus musculus; experiment: sc score was calculated by implanting different tumor cell lines in hollow fibres in mice by the subcutaneously route (Net cell kill was not observed).; assay type: functional
[17] = test system: Mus musculus; experiment: Ip score was calculated by implanting different tumor cell lines in hollow fibres in mice by the intraperitoneal route (Net cell kill was not observed).; assay type: functional
[18] = test system: Mus musculus; experiment: Ip score was calculated by implanting different tumor cell lines in hollow fibres in mice by the intraperitoneal route (Net cell kill was not observed); assay type: functional
[19] = test system: Mus musculus; experiment: Sc score was calculated by implanting different tumor cell lines in hollow fibres in mice by the subcutaneously route (Net cell kill was not observed); assay type: functional
[20] = test system: Mus musculus; experiment: Ip score was calculated by implanting different tumor cell lines in hollow fibres in mice by the intraperitoneal route(Net cell kill was observed it indicates the cytotoxicity was occurred); assay type: functional
[21] = organism: Mus musculus; experiment: Sc score was calculated by implanting different tumor cell lines in hollow fibres in mice by the occurred); assay type: functional
Procedure, shortened: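 Mice carried hollow fibers with 12 human tumor lines (colon, breast, NSCLC, melanoma, ovarian, CNS) implanted ip and sc. Compounds were given ip at two doses daily for 4 days. Fibers were collected 1 day after the last dose. Viable cell mass was measured by MTT formazan conversion, giving the sc score.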

[22] = test system: Panel colon (Carcinoma cell lines); experiment: Mean graph mid point was measured on colon cancer cell lines.; assay type: functional, Homo sapiens; procedure, shortened: as §5
[23] = test system: leukaemia cell line; experiment: Mean graph mid point was measured on leukemicell lines.; assay type: functional, Homo sapiens; procedure, shortened: as §5
[24] = test system: Tumor cell line; experiment: as §6; assay type: functional, Homo sapiens; procedure, shortened: as §5

Row | SMILES | IC50 [1] | IC50 [2] | IC50 [3] | IC50 [4] | MG MID [10] | SI [11] | SI [12] | MG MID [13] | MG MID [14] | other results
1 | O=C1CCCC/C1=C\c1ccc(OC(=O)c2ccccc2)cc1 | > 50 µM |  |  |  |  |  |  |  |  | 
2 | COc1ccc(/C=C/C(=O)Oc2ccc(/C=C3\CCCC(CN(C)C)C3=O)cc2)cc1 (stereo unspecified) | 2.41 µM |  |  |  |  |  |  |  |  | 
3 | COc1ccc(C(=O)Oc2ccc(/C=C3\CCCC(CN(C)C)C3=O)cc2)cc1 (stereo unspecified) | 0.332 µM | 2.36 µM | 5.07 µM | 2.87 µM |  |  |  |  |  | 
4 | Cc1c2oc3c(C)ccc(C(=O)N[C@@H]4C(=O)N[C@H](C(C)C)C(=O)N5CCC[C@H]5C(=O)N(C)CC(=O)N(C)[C@@H](C(C)C)C(=O)O[C@@H]4C)c3nc-2c(C(=O)N[C@@H]2C(=O)N[C@H](C(C)C)C(=O)N3CCC[C@H]3C(=O)N(C)CC(=O)N(C)[C@@H](C(C)C)C(=O)O[C@@H]2C)c(N)c1=O [DACTINOMYCIN] (I: T[dV]P[Sar][NMeV] / II: T[dV]P[Sar][NMeV]; ester I:1-I:C, II:1-II:C; linker I:N-II:N via Actinocin(1to9)) |  |  |  |  |  |  |  |  |  | IC80 [5]: 0.0072 µM; IC50 [6]: 4.5 nM; Inhibition [7]: 49.2%; Inhibition [8]: 90.5%; Apoptotic index [9]: 35.5
5 | COc1ccc(/C=C/C(=O)Oc2ccc(/C=C3\CCCCC3=O)cc2)cc1 | 9.03 µM | 2.06 µM | 8.78 µM | 10.2 µM | 25.4 µM | 5.3 | 2 | 9.36 µM | 49.7 µM | 
6 | Cc1ccc(/C=C/C(=O)Oc2ccc(/C=C3\CCCC(CN(C)C)C3=O)cc2)cc1 (stereo unspecified) | 1.29 µM | 3.39 µM | 7.02 µM | 2.43 µM |  |  |  |  |  | 
7 | O=C(/C=C/c1ccc(Br)cc1)Oc1ccc(/C=C2\CCCCC2=O)cc1 | > 50 µM | 180 µM | 131 µM | 127 µM |  |  |  |  |  | IC80 [5]: 31.7 µM; Apoptotic index [15]: 23.3; IC50 [6]: 19800 nM; Inhibition [7]: 69.1%; Inhibition [8]: 77.5%; Apoptotic index [9]: 23.3
8 | O=c1[nH]cc(F)c(=O)[nH]1 [FLUOROURACIL] | 0.49 µM | 23 µM | 8.9 µM | 0.28 µM | 7.9 µM |  |  | 27.6 µM | 32.6 µM | 
9 | CN(C)CC1CCC/C(=C\c2ccc(OC(=O)c3ccc(Cl)cc3)cc2)C1=O.Cl (stereo unspecified) | 0.425 µM | 5.11 µM | 6.15 µM | 5.61 µM | 1.21 µM | 5.4 | 1.4 | 0.307 µM | 1.66 µM | IC80 [5]: 5.6 µM; IC50 [6]: 3500 nM; Subcut score [16]: 10; Inhibition [7]: 62%; Inhibition [8]: 88.4%; Ip score [17]: 2; Apoptotic index [9]: 73.3
10 | Cc1ccc(/C=C/C(=O)Oc2ccc(/C=C3\CCCCC3=O)cc2)cc1 | > 50 µM | 156 µM | 230 µM | 202 µM |  |  |  |  |  | 
11 | O=C1CCCC/C1=C\c1ccc(OC(=O)c2ccc(Cl)cc2)cc1 | 25.5 µM | 38 µM | 41 µM | 3.33 µM |  |  |  |  |  | 
12 | CN(C)CC1CCC/C(=C\c2ccc(OC(=O)/C=C/c3ccc(Br)cc3)cc2)C1=O.Cl (stereo unspecified) | 4.03 µM | 3.06 µM | 4.44 µM | 1.78 µM |  |  |  |  |  | IC80 [5]: 7.63 µM; IC50 [6]: 4470 nM; Inhibition [7]: 46.6%; Inhibition [8]: 84.5%; Apoptotic index [9]: 59.2
13 | O=C(/C=C/c1ccc(Cl)cc1)Oc1ccc(/C=C2\CCCCC2=O)cc1 | > 50 µM | 78.6 µM | 63.4 µM | 64.3 µM | 81 µM | 1.5 | 1.1 | 60.5 µM | 91.2 µM | 
14 | C[C@@H]1C[C@@H]([C@H](O)CC2CC(=O)NC(=O)C2)C(=O)[C@@H](C)C1 [CYCLOHEXIMIDE] |  |  |  |  |  |  |  |  |  | IC50 [6]: 930 nM; Inhibition [7]: 71.9%; Inhibition [8]: 93.3%; Apoptotic index [9]: 38.3
15 | C=C1C(=O)O[C@@H]2C[C@@H](C)[C@@H]3C=CC(=O)[C@@]3(C)[C@@H](O)[C@H]12 [HELENALIN] |  |  |  |  | 1.42 µM | 2.3 | 1 | 0.62 µM | 1.45 µM | 
16 | CN(C)CC1CCC/C(=C\c2ccc(OC(=O)/C=C/c3ccc(Cl)cc3)cc2)C1=O.Cl (stereo unspecified) | 1.61 µM | 2.65 µM | 3.56 µM | 1.74 µM | 2.3 µM | 4.1 | 1.6 | 0.864 µM | 3.58 µM | Ip score [18]: 0; IC80 [5]: 4.04 µM; IC50 [6]: 2530 nM; Inhibition [7]: 37%; Inhibition [8]: 78%; Subcut score [19]: 6; Apoptotic index [9]: 87
17 | Cc1ccc(C(=O)Oc2ccc(/C=C3\CCCCC3=O)cc2)cc1 | > 50 µM | 25.6 µM | 22.7 µM | 44.8 µM |  |  |  |  |  | 
18 | O=C(/C=C/c1ccc(F)cc1)Oc1ccc(/C=C2\CCCCC2=O)cc1 | > 50 µM | 26.6 µM | 14.4 µM | 30.9 µM |  |  |  |  |  | 
19 | CN(C)CC1CCC/C(=C\c2ccc(OC(=O)c3ccccc3)cc2)C1=O (stereo unspecified) | 0.18 µM | 24.1 µM | 29.4 µM | 23.4 µM |  |  |  |  |  | 
20 | O=C(/C=C/c1ccccc1)Oc1ccc(/C=C2\CCCCC2=O)cc1 | 20.3 µM | 30.7 µM | 26 µM | 30.7 µM | 29.1 µM | 4.4 | 1.3 | 8.32 µM | 36.3 µM | 
21 | CN(C)CC1CCC/C(=C\c2ccc(OC(=O)/C=C/c3ccccc3)cc2)C1=O.Cl (stereo unspecified) | 4.02 µM | 39.5 µM | 42.8 µM | 32.8 µM | 2.21 µM | 2.3 | 1.1 | 1.06 µM | 2.41 µM | Ip score [20]: 12; Subcut score [21]: 14
22 | COc1ccc(C(=O)Oc2ccc(/C=C3\CCCCC3=O)cc2)cc1 | > 50 µM | 34 µM | 36.1 µM | 43.4 µM |  |  |  |  |  | 
23 | O=C(CCc1ccccc1)Oc1ccc(/C=C2\CCCCC2=O)cc1 | 21.9 µM | 31.1 µM | 34.4 µM | 52.4 µM |  |  |  |  |  | 
24 | CN(C)CC1CCC/C(=C\c2ccc(OC(=O)/C=C/c3ccc(Cl)c(Cl)c3)cc2)C1=O.Cl (stereo unspecified) | 4.18 µM | 4.57 µM | 5.82 µM | 3.31 µM |  | 4.3 | 1.5 |  |  | MG MID [22]: 2.38 µM; MG MID [23]: 0.83 µM; MG MID [24]: 3.57 µM
25 | N[C@@H](Cc1ccc(N(CCCl)CCCl)cc1)C(=O)O |  |  |  |  | 44.6 µM |  |  | 4.65 µM | 23.5 µM | IC50 [6]: 2200 nM; Inhibition [7]: 17.3%; Inhibition [8]: 85.1%
26 | CN(C)CC1CCC/C(=C\c2ccc(OC(=O)/C=C/c3ccc(F)cc3)cc2)C1=O (stereo unspecified) | 4.55 µM | 3.78 µM | 6 µM | 1.84 µM |  |  |  |  |  | 
27 | O=C(/C=C/c1ccc(Cl)c(Cl)c1)Oc1ccc(/C=C2\CCCCC2=O)cc1 | > 50 µM | 47.3 µM | 63.8 µM | 64.8 µM | 100 µM | 1.7 | 0.9 | 53 µM | 91.2 µM | 
